According to ChEMBL document CHEMBL1140927, “Discovery of N-(3-fluorophenyl)-1-[(4-([(3S)-3-methyl-1-piperazinyl]methyl)phenyl)acetyl]-4-piperidinamine (GSK962040), the first small molecule motilin receptor agonist clinical candidate” (J Med Chem, 2009):

What was measured:
Motilin receptor [1] = target: T1, Motilin receptor (Homo sapiens, UniProt O43193); test: Intrinsic activity at human recombinant motilin receptor expressed in CHO cells relative to motilin; assay type: cell-based
Method in brief: (§1)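 CHO-K1 cells stably transfected with human motilin receptor, grown in DMEM/HamF-12 with 10% FBS, 2 mM GlutaMAX, 1 mg/mL Geneticin; seeded 10 000 cells/well, 24 h. Loaded with Fluo 4 (2.5 µM) in Tyrodes with probenecid, 1 h at 37.5 °C. Compound top final 12 µM, 1-in-4 dilutions; fluorescence read over 1 min; max change over baseline, four-parameter logistic fit; intrinsic activity = curve maximum relative to motilin maximum.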

Cytochrome P450 3A4 [2] = target: T2, Cytochrome P450 3A4 (Homo sapiens, UniProt P08684); test: Inhibition of human CYP3A4 expressed in Escherichia coli using diethoxyfluorescein substrate measured in 25 to 30 mins by time dependent inhibition assay; assay type: ADME
Stomach [3] = test: Potentiation of electric field stimulated-rabbit gastric antrum contraction at 0.3 uM; assay type: functional, Oryctolagus cuniculus
Method in brief: (§2)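 Isolated native rabbit gastric antrum tissue. Cholinergic contractions are evoked by electrical field stimulation (EFS), and compound is added at the stated concentration. The read-out is % potentiation of EFS-evoked contractions, n = 4-8.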

Stomach [4] = test: Potentiation of electric field stimulated-rabbit gastric antrum contraction at 0.1 uM; assay type: functional, Oryctolagus cuniculus; method in brief: as §2
Stomach [5] = test: Potentiation of electric field stimulated-rabbit gastric antrum contraction at 1 uM; assay type: functional, Oryctolagus cuniculus; method in brief: as §2
Cytochrome P450 3A4 [6] = target: T2, Cytochrome P450 3A4; test: Inhibition of human CYP3A4 expressed in Escherichia coli using diethoxyfluorescein substrate measured in 0 to 5 mins by time dependent inhibition assay; assay type: ADME
Stomach [7] = test: Potentiation of electric field stimulated-rabbit gastric antrum contraction at 3 uM; assay type: functional, Oryctolagus cuniculus
Method in brief: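 Isolated rabbit gastric antrum; cholinergic contractions evoked by electrical field stimulation, compound response expressed as % potentiation of EFS-evoked contraction, n = 4-8.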

[8] = Half life in rabbit gastric antrum native tissue at 3 uM; assay type: ADME, tissue-based, Oryctolagus cuniculus, Stomach
[9] = Aqueous solubility of the compound; assay type: physicochemical; settings: aqueous medium
Cytochrome P450 3A4 [10] = target: T2, Cytochrome P450 3A4; test: Inhibition of human CYP3A4 expressed in Escherichia coli using 7BQ substrate by time dependent inhibition assay; assay type: ADME
Motilin receptor [11] = target: T1, Motilin receptor; test: Agonist activity at human recombinant motilin receptor expressed in CHO cells assessed as increase in intracellular calcium by FLIPR assay; assay type: functional, cell-based; method in brief: as §1
Cytochrome P450 3A4 [12] = target: T2, Cytochrome P450 3A4; test: Inhibition of human CYP3A4 expressed in Escherichia coli using diethoxyfluorescein substrate by time dependent inhibition assay; assay type: ADME
Cytochrome P450 3A4 [13] = target: T2, Cytochrome P450 3A4; test: Inhibition of human CYP3A4 expressed in Escherichia coli using diethoxyfluorescein substrate assessed as decrease in enzyme activity by time dependent inhibition assay; assay type: ADME; parameters: unit not given here
[14] = Half life in rabbit gastric antrum native tissue at 0.3 uM; assay type: ADME, tissue-based, Oryctolagus cuniculus, Stomach

T2 sequence (P08684 whole entry): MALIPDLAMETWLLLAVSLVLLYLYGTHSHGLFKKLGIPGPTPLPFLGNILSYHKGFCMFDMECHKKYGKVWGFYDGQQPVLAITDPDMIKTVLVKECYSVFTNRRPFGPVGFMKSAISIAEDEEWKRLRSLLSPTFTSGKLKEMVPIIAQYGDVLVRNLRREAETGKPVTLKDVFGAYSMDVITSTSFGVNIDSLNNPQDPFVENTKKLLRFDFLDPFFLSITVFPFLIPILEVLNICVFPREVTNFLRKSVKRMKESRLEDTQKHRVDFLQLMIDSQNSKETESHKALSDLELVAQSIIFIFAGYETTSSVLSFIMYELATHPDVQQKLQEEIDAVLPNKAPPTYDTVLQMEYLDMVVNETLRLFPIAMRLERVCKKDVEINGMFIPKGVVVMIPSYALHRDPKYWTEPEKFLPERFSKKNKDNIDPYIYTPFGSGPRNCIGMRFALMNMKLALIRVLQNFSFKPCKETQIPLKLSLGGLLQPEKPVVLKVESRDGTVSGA
T1 sequence (O43193 whole entry): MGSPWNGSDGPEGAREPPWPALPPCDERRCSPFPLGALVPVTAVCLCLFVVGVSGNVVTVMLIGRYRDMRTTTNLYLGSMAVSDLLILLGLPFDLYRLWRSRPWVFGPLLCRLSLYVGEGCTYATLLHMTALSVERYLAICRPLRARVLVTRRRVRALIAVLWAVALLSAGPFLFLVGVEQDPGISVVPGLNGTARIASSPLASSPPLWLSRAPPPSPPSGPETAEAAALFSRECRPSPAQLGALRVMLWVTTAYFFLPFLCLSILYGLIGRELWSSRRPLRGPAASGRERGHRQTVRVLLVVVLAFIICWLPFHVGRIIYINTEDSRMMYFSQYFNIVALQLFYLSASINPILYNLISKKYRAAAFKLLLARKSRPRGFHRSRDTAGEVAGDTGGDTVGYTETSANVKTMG

Structure (SMILES) | Intrinsic activity (Motilin receptor [1]) | EC50 (Motilin receptor [11]) [nM] | IC50 (Cytochrome P450 3A4 [12]) [nM] | Activity (Cytochrome P450 3A4 [13]) | other results
C[C@H]1CN(Cc2ccc(CC(=O)N3CCC(Nc4cccc(F)c4)CC3)cc2)CCN1 | 0.9 |  |  |  | 
CC[C@H]1OC(=O)[C@H](C)[C@@H](O[C@H]2C[C@@](C)(OC)[C@@H](O)[C@H](C)O2)[C@H](C)[C@@H](O[C@@H]2O[C@H](C)C[C@H](N(C)C)[C@H]2O)[C@](C)(O)C[C@@H](C)C(=O)[C@H](C)[C@@H](O)[C@]1(C)O [ERYTHROMYCIN] | 1.3 |  |  |  | IC50 (Cytochrome P450 3A4 [2]): 190 nM; Activity (Stomach [3]): 69%; Activity (Stomach [4]): 14%; Activity (Stomach [5]): 189%; IC50 (Cytochrome P450 3A4 [6]): 1900 nM; Activity (Stomach [7]): 490%; half-life at 3 µM [8]: 24 min
C[C@H]1CN(Cc2ccc(CC(=O)N3CCC(Nc4cccc(F)c4)CC3)cc2)CCN1.Cl |  |  |  |  | solubility [9]: > 1 µg/mL
C[C@H]1CN(Cc2ccc(CCC(=O)N3CCC(Nc4cccc(F)c4)CC3)cc2)CCN1 | 1 | 25.1 | 10000 | 3.2 | IC50 (Cytochrome P450 3A4 [10]): 18000 nM
C[C@H]1CN(Cc2ccc(CC(=O)N3CCC(Nc4ccc(F)cc4)CC3)cc2)CCN1 | 0.8 | 10 |  |  | 
C[C@@H]1CN(Cc2ccc(C(C)(C)C(=O)N3CCC(Nc4ccc(F)cc4)CC3)cc2)C[C@H](C)N1 | 0.7 | 31.6 | 4700 | 6.1 | 
CCCC[C@H](NC(=O)[C@H](CCCNC(=N)N)NC(=O)[C@H](CCC(N)=O)NC(=O)[C@H](CC(C)C)NC(=O)[C@H](CCC(=O)O)NC(=O)CNC(=O)[C@H](Cc1ccc(O)cc1)NC(=O)[C@@H](NC(=O)[C@H](Cc1ccccc1)NC(=O)[C@@H](NC(=O)[C@@H]1CCCN1C(=O)[C@@H](NC(=O)[C@@H](N)Cc1ccccc1)C(C)C)[C@@H](C)CC)[C@@H](C)O)C(=O)N[C@@H](CCC(N)=O)C(=O)N[C@@H](CCC(=O)O)C(=O)N[C@@H](CCCCN)C(=O)N[C@@H](CCC(=O)O)C(=O)N[C@@H](CCCNC(=N)N)C(=O)N[C@@H](CC(N)=O)C(=O)N[C@@H](CCCCN)C(=O)NCC(=O)N[C@@H](CCC(N)=O)C(=O)O |  |  |  |  | Activity (Stomach [3]): 740%; Activity (Stomach [4]): 721%; half-life at 0.3 µM [14]: 11.4 min
CC(C(=O)N1CCC(Nc2ccc(F)cc2)CC1)c1ccc(CN2C[C@@H](C)N[C@@H](C)C2)cc1 (stereo partly drawn) | 1.1 | 31.6 | 8700 | 7.6 | 
